Experimental data: ChEMBL document CHEMBL1121619, “Demethyl analogues of psychoactive methoxyphenalkylamines: synthesis and serotonin receptor affinities” (J Med Chem, 1980)

Molecular target: T1, 5-hydroxytryptamine receptor 2B (Rattus norvegicus, UniProt P30994)
Assay: Antagonistic activity against 5-hydroxytryptamine 2B receptor obtained from rat stomach fundus preparation
Assay type: functional, tissue-based
Conditions: read-out: pA2 (converted)

T1 sequence (P30994 whole entry): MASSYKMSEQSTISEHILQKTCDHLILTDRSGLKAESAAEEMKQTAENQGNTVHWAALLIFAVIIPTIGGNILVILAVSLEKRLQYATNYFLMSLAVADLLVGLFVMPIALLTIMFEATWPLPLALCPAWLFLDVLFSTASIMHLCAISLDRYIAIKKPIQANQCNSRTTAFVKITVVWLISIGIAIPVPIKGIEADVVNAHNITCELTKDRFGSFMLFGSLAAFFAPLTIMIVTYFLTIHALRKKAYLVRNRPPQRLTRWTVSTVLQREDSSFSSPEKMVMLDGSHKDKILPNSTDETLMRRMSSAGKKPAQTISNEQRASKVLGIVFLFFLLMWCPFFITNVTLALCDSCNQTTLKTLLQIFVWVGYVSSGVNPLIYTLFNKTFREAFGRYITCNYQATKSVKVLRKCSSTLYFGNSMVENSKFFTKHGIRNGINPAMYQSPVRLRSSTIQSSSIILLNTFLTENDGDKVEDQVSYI

| Structure (SMILES) | Kb [nM] |
| --- | --- |
| COc1ccc(O)c(CCN)c1 | 79.4 |
| COc1cc(CC(C)N)c(O)cc1C (centres undefined) | 36.3 |
| COc1ccc(O)c(CCN(C)C)c1 | 145 |
| COc1ccc(CC(C)N)cc1O (centres undefined) | 135 |
| COc1ccc(O)c(CC(C)N(C)C)c1 (centres undefined) | 166 |
| COc1cc(CC(C)N)ccc1O (stereo not drawn) [3-O-METHYL-ALPHA-METHYLDOPAMINE] | 6460 |
| COc1ccc(O)c(CC(C)N)c1 (centres undefined) | 100 |
| COc1ccc(OCc2ccccc2)c(CCN(C)C)c1 | 3630 |
| COc1cc(C)c(O)cc1CC(C)N (centres undefined) | 12.3 |

Molecular target: Serotonin (5-HT) receptor
Assay: (§1) Antagonistic activity of corresponding methoxy compound against serotonin 5-HT receptor
Assay type: functional
Conditions: not given

| Structure (SMILES) | pA2 |
| --- | --- |
| NCCc1ccccc1O | 5.52 |

Molecular target: T1, 5-hydroxytryptamine receptor 2B
Assay: as §1
Assay type: functional
Conditions: read-out: pA2 (converted)

| Structure (SMILES) | Kb [nM] |
| --- | --- |
| NCCc1ccc(O)cc1 [TYRAMINE] | 7940 |

Test system: Rattus norvegicus
Assay: Compound was tested for its activity for maximal correct- drug lever responding at doses 3 mg/Kg in rat; Range 0-8%
Assay type: functional
Conditions: not given
Outline: (§2)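 Rats were trained in a two-lever drug discrimination procedure to tell 5-methoxy-N,N-dimethyltryptamine hydrogen oxalate (1.5 mg/kg) from saline. Each challenge dose was given to three to six rats, and the percentage of drug-lever responding was recorded.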

| Structure (SMILES) | Activity [%] |
| --- | --- |
| COc1cc(C)c(O)cc1CC(C)N (centres undefined) | 0 |

Test system: Rattus norvegicus
Assay: Compound was tested for its activity for maximal correct- drug lever responding at doses 5 mg/Kg in rat; Range 0-8%
Assay type: functional
Conditions: not given
Outline: as §2

| Structure (SMILES) | Activity [%] |
| --- | --- |
| COc1cc(C)c(O)cc1CC(C)N (centres undefined) | 0 |

Molecular target: T1, 5-hydroxytryptamine receptor 2B
Assay: Antagonistic against 5-hydroxytryptamine 2B receptor
Assay type: functional
Conditions: read-out: pA2 (converted)

| Structure (SMILES) | Kb [nM] |
| --- | --- |
| COc1ccc(O)c(CCN)c1 | 141 |
| COc1cc(CC(C)N)c(O)cc1C (centres undefined) | 75.9 |
| COc1ccc(O)c(CCN(C)C)c1 | 302 |
| COc1ccc(CC(C)N)cc1O (centres undefined) | 3550 |
| COc1ccc(O)c(CC(C)N(C)C)c1 (centres undefined) | 316 |
| COc1cc(CC(C)N)ccc1O (stereo not drawn) [3-O-METHYL-ALPHA-METHYLDOPAMINE] | 3550 |
| COc1ccc(O)c(CC(C)N)c1 (centres undefined) | 148 |
| COc1ccc(CC(C)N)c(O)c1 (centres undefined) | 2510 |
| COc1ccc(OCc2ccccc2)c(CCN(C)C)c1 | 302 |
| COc1cc(C)c(O)cc1CC(C)N (centres undefined) | 75.9 |

Test system: Rattus norvegicus
Assay: Compound was tested for its activity for maximal correct- drug lever responding at doses 2 mg/Kg in rat; Range 0-8%
Assay type: functional
Conditions: not given
Outline: as §2

| Structure (SMILES) | Activity [%] |
| --- | --- |
| COc1cc(C)c(O)cc1CC(C)N (centres undefined) | 0 |
